In ChEMBL document CHEMBL3124858, “Drug design targeting protein-protein interactions (PPIs) using multiple ligand simultaneous docking (MLSD) and drug repositioning: discovery of raloxifene and bazedoxifene as novel inhibitors of IL-6/GP130 interface” (J Med Chem, 2014):
Calls of active or inactive are those of the source. No cut-off for these calls is given here.

Tests used:
[1] = target: T1, Interleukin-6 receptor subunit beta (Homo sapiens, UniProt P40189); assay: Binding affinity to GP130 (unknown origin) by surface plasmon resonance analysis
T1 sequence (P40189 whole entry): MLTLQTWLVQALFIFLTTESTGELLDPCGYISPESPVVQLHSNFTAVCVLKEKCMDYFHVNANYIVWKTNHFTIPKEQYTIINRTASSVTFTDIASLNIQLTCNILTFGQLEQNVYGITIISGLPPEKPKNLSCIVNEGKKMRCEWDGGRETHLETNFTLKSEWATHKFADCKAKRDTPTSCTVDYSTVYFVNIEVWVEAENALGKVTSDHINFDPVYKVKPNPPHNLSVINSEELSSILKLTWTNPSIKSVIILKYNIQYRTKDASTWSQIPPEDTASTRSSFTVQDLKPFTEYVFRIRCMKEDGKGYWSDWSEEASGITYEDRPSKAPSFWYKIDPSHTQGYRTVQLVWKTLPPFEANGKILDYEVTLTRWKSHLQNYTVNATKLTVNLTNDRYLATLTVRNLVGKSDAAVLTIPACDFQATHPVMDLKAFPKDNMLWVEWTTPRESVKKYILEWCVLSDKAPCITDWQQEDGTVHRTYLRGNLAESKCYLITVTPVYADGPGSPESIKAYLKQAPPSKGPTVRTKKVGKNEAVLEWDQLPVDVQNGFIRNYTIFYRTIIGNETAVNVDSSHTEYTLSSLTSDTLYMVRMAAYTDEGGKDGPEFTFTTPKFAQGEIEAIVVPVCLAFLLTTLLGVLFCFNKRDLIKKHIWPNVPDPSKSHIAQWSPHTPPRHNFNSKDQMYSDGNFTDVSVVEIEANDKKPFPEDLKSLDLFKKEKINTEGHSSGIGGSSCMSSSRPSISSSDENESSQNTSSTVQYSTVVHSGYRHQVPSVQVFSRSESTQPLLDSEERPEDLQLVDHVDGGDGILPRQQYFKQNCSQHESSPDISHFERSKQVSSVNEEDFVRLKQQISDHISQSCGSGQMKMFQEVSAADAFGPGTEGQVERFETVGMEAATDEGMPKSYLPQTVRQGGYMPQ

[2] = Cytotoxicity against ER-negative human SUM159 cells assessed as cell viability after 72 hrs by MTT assay in presence of IL-6; type: functional, cell-based; settings: SUM-159-PT
Outline: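 SUM159 (ER negative) seeded at 3,000 cells/well, given […] compound in triplicate with 10% FBS. Incubated 72 h at 37 °C, then MTT read-out, absorbance at 595 nm. IC50 from curve fitting.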

[3] = Cytotoxicity against human MIAPaCa2 cells assessed as cell viability; type: functional, cell-based; settings: MIA PaCa-2
PANC-1 = assay: Inhibition of IFN-gamma receptor/GP130 interaction in human PANC-1 cells assessed as inhibition of IFN-gamma-induced STAT1 phosphorylation at Y701 at 25 uM […] measured after 24 hrs by Western blot analysis; type: cell-based
Outline: (§1)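 PANC-1 cells (GP130+, ER−) in DMEM/10% FBS, stimulated with 50 ng/ml IL-6 or IFN-γ for 30 min before compound (10-50µM range), then 24 h at 60-80% confluence with 10% FBS. Whole-cell extracts made in RIPA with protease inhibitors. Blotted for pSTAT3 (Tyr705), STAT3, pSTAT1 (Tyr701), STAT1 and GAPDH, with chemiluminescent detection.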

[4] = target: LIFR/GP130 (Homo sapiens) (UniProt P40189+P42702); assay: Inhibition of LIFR/GP130 interaction in human PANC-1 cells assessed as inhibition of LIF-induced STAT3 phosphorylation at Y705 at 25 uM after 24 hrs by Western blot analysis; type: cell-based
Sequence of LIFR/GP130 (Homo sapiens) (P42702 whole entry, looked up, one chain of several): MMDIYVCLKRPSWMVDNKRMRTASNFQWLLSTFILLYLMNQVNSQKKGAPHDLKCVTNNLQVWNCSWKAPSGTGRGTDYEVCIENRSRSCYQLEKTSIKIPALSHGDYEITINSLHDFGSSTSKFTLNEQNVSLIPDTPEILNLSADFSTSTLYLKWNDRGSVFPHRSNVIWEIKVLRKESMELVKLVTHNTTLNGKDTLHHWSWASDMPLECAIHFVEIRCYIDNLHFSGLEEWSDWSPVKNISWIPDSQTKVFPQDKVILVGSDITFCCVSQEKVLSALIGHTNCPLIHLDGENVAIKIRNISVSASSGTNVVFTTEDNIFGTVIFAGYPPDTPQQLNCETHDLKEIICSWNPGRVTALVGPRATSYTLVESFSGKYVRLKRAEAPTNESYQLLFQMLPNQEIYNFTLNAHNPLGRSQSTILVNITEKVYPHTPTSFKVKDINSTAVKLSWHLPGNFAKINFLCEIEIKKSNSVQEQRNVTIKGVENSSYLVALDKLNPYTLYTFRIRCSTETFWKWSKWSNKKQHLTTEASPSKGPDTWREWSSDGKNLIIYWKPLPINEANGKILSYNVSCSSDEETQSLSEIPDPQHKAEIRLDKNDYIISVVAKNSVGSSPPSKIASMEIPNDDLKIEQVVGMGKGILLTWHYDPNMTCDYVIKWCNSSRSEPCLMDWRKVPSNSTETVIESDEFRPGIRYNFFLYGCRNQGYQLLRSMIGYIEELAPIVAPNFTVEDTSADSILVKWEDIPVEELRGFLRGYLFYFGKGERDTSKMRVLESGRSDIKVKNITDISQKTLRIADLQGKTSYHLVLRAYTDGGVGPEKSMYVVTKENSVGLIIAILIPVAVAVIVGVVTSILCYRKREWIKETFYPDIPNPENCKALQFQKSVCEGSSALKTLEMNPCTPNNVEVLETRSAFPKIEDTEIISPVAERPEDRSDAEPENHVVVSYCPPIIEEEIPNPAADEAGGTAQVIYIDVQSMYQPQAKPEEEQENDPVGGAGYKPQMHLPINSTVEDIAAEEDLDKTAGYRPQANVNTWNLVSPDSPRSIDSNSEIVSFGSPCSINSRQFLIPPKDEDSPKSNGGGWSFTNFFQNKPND

[5] = target: T2, IL6Ralpha/GP130 (Homo sapiens) (UniProt P08887+P40189); assay: Inhibition of IL-6Ralpha/GP130 interaction in ER-negative human SUM159 cells overexpressing IL-6 assessed as inhibition of constitutive STAT3 phosphorylation at Y705 at 15 to 50 uM after 24 hrs by Western blot analysis; type: cell-based
T2 sequence (P08887 whole entry, looked up, one chain of several): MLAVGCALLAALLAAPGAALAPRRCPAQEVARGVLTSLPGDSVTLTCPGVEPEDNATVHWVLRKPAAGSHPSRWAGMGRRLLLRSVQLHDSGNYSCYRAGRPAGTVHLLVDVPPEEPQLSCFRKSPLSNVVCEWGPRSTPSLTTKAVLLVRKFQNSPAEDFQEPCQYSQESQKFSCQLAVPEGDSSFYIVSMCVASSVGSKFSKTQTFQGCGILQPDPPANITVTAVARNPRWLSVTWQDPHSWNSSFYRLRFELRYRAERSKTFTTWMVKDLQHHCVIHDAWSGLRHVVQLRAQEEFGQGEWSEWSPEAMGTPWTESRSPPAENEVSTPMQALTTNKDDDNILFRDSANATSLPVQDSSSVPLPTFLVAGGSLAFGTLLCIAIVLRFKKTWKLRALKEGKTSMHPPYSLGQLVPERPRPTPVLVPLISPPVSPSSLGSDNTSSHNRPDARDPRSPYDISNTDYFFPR
Outline: (§2)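 Constitutive STAT3 activity in SUM159 (ER negative) cells grown in DMEM/10% FBS. Compound (10-50µM) or DMSO added at 60-80% confluence with 10% FBS for 24 h. RIPA whole-cell lysates run on SDS-PAGE and immunoblotted overnight at 4 °C for pSTAT3 (Tyr705), STAT3 and GAPDH. Detection by chemiluminescence.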

[6] = target: T2, IL6Ralpha/GP130 (Homo sapiens); assay: Inhibition of IL-6Ralpha/GP130 interaction in ER-negative human SUM159 cells overexpressing IL-6 assessed as inhibition of constitutive STAT3 phosphorylation at Y705 at 10 to 30 uM after 24 hrs by Western blot analysis; type: cell-based; outline: as §2
[7] = target: T2, IL6Ralpha/GP130 (Homo sapiens); assay: Inhibition of IL-6Ralpha/GP130 interaction in human PANC-1 cells assessed as inhibition of IL-6-induced STAT3 phosphorylation at Y705 at 25 uM […] measured after 24 hrs by Western blot analysis; type: cell-based; outline: as §1

| Kd [1] [µM] | inhibition [4] | inhibition [5] | inhibition [6] | inhibition [7] | Compound | IC50 [2] [µM] | IC50 [3] [µM] | inhibition (PANC-1) |
| --- | --- | --- | --- | --- | --- | --- | --- | --- |
| 288 | – | – | – | – | CCCCC1=C(C)C(=O)[C@](C)(CN2c3ccccc3[C@]3(O)CCOC23)C1=O (stereo partly drawn) [MADINDOLINE A] | > 250 | – | – |
| – | inactive | Active | – | – | O=C(c1ccc(OCCN2CCCCC2)cc1)c1c(-c2ccc(O)cc2)sc2cc(O)ccc12 [RALOXIFENE] | 43.2 | 26.3 | inactive |
| – | inactive | – | Active | Active | Cc1c(-c2ccc(O)cc2)n(Cc2ccc(OCCN3CCCCCC3)cc2)c2ccc(O)cc12 [BAZEDOXIFENE] | 24.9 | 9.7 | inactive |
